The source of these data is ChEMBL document CHEMBL3856273, “Design, synthesis and biological evaluation of potential antibacterial butyrolactones” (Bioorg Med Chem, 2016).

Molecules are shown by their SMILES. Values after ≈ are worked out from the molar mass of the structure shown.

A word on the MIC: it is the least concentration at which growth counts as inhibited. Usually mortality stands for the share of the test organisms that died.

Series [1] concerns Streptococcus gordonii. Kind of series: Antibacterial activity against Streptococcus gordonii DL1 incubated for 24 hrs under anaerobic condition by agar dilution method. It is filed as functional. The conditions noted are these: DL1, 24 h. The method in brief: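 Columbia agar with horse blood containing compound at 300, 250, 200, 150, 100, 90, 80 or 70 µg/mL. Doxycycline positive control at 1:2 dilutions from 1.31 µg/mL; DMSO + methanol and water as negative controls. 2 µl spots of 10^5 CFU/mL inoculum, anaerobic incubation 24 h. MIC taken as lowest concentration preventing growth. Done three times.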

For series [2], the system named is Streptococcus gordonii. Kind of series: Bactericidal activity against Streptococcus gordonii DL1 preincubated for 24 hrs under anaerobic condition followed by incubation in columbia petri plates for 24 hrs by broth microdilution method. The class given is functional. The method in brief: (§1)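 CLSI broth microdilution in BHI. Compounds serially diluted 1:2 from 300 µg/mL; doxycycline control from 32.8 µg/mL; solvent mix also diluted. Wells inoculated with 3x10^7 CFU/mL, incubated 24 h anaerobically. MIC is the lowest clear well. Clear wells are plated on Columbia agar for 24 h; MBC is the lowest concentration killing ≥99% of inoculum.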
A general note: Dilution methods test growth across graded concentrations, often in twofold steps.

The test system of series [3] is Streptococcus gordonii. Kind of series: Antibacterial activity against Streptococcus gordonii DL1 preincubated for 24 hrs under anaerobic condition followed by incubation in columbia petri plates for 24 hrs by broth microdilution method. It is filed as functional. The gist of the method:
as §1

Series [4] is described as follows: Cytotoxicity against human THP1 cells assessed as cell death at MIC after 24 hrs by LDH assay. The class given is toxicity, cell-based. Conditions: thp-1, 24 h. The gist of the method:
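THP-1 cells were grown in RPMI 1640 with 1 mM pyruvate, 10% FBS and 2 mM L-glutamine at 37 °C, 5% CO2. They were seeded at 70 000 cells/well and differentiated with PMA 10 ng/mL for 72 h. Medium was replaced with compound for 24 h, with medium-only and Triton 1% controls (Triton = 100%). LDH release was measured in supernatant with CytoTox reagent for 30 min in the dark at room temperature, then stopped, and OD was read at 490 nm. Three experiments, each in triplicate.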

Series [5] in a line: Cytotoxicity against human Ca9-22 cells assessed as cell viability at MIC after 24 hrs by MTT assay relative to control. The conditions noted are these: read-out: Activity. It is filed as toxicity, cell-based.
Series [6] is described as follows: Cytotoxicity against human Ca9-22 cells assessed as cell death at MIC after 24 hrs by LDH assay. The class given is toxicity, cell-based. Conditions: ca9-22, 24 h. The method in brief: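 Ca9-22 gingival epithelial cells were grown in DMEM with 10% heat-inactivated FBS and 2 mM L-glutamine at 37 °C, 5% CO2, then trypsinized and seeded at 70 000 cells/well for 24 h. Compound was applied for 24 h, with medium-only and Triton 1% controls (Triton = 100% cytotoxicity). Supernatant was mixed with CytoTox reagent for 30 min in the dark at room temperature, then stopped, and OD was read at 490 nm. Three experiments, each in triplicate.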

Series [7] deals with Streptococcus gordonii. Kind of series: Potency index, ratio of doxycycline MBC=>99 to compound MBC=>99 for Streptococcus gordonii DL1. It is filed as functional.
Series [8] can be described thus: Cytotoxicity against human THP1 cells assessed as cell viability at MIC after 24 hrs by MTT assay relative to control. It is filed as toxicity, cell-based, THP-1. The conditions noted are these: read-out: Activity. The gist of the method:
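THP-1 grown in RPMI with pyruvate, Hepes and 10% FBS. Seeded at 70 000 cells/well and differentiated with PMA 10 ng/mL for 72 h. Medium removed, then compound at its MIC added for 24 h; Triton 1% positive control. MTT from 5 mg/mL stock for 4 h at 37 °C; acid-isopropanol solubilization; OD 595/655 nm as % of untreated. Three experiments in triplicate.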

For the compound `CCCCCCCCCCCCC[C@H]1OC(=O)C(C)=C1C(=O)O`, the figures for the MIC against Streptococcus gordonii [1] and in the series with Streptococcus gordonii [3] were 90 µg/mL (≈ 277 µM) and 4.69 µg/mL (≈ 14.5 µM), respectively. In the series on Streptococcus gordonii [2], the “MBC=>99” value was 18.75 µg/mL (≈ 57.8 µM).

Take `C=C[C@H]1CC(=O)O[C@@H]1CCCCCCCCC`: the minimal inhibitory concentration (MIC) in the series on Streptococcus gordonii [1] was more than 300 µg/mL; against Streptococcus gordonii [3], 75 µg/mL (≈ 315 µM). Moreover, in the series with Streptococcus gordonii [2], the “MBC=>99” value is 150 µg/mL (≈ 629 µM).

As to `CCCCCCCCCCCCCCC[C@@H]1OC(=O)C(C)=C1C(=O)O`, the mortality came out at 20% in series [4] and 9.6% in series [6]. In addition, the MIC was 200 µg/mL (≈ 567 µM) in the series with Streptococcus gordonii [1] and 9.38 µg/mL (≈ 26.6 µM) against Streptococcus gordonii [3]. Further, the “MBC=>99” value with Streptococcus gordonii [2] came out at 18.75 µg/mL (≈ 53.2 µM). In addition, the viability at 24 h worked out at 100% in series [5] and 107% in series [8]. Also, in the series on Streptococcus gordonii [7], the Ratio came to 2.

As to `CCCCCCCCC[C@@H]1C=CC(=O)O1`, the MIC is 300 µg/mL (≈ 1430 µM) against Streptococcus gordonii [1] and 150 µg/mL (≈ 713 µM) in the series with Streptococcus gordonii [3]. Also, in the series with Streptococcus gordonii [2], the “MBC=>99” value amounted to 300 µg/mL (≈ 1430 µM).

`CCCCCCCCCCCCC[C@@H]1OC(=O)C(C)=C1C(=O)O`: the MIC in the series on Streptococcus gordonii [1] stood at 90 µg/mL (≈ 277 µM); in the series with Streptococcus gordonii [3] it was 4.69 µg/mL (≈ 14.5 µM). Further, the “MBC=>99” value against Streptococcus gordonii [2] worked out at 18.75 µg/mL (≈ 57.8 µM).

With `CCCCCCCCC[C@@H]1OC(=O)C(C)=C1C(=O)O`, the MIC in the series with Streptococcus gordonii [1] and with Streptococcus gordonii [3] was 150 µg/mL (≈ 559 µM) throughout. The “MBC=>99” value in the series with Streptococcus gordonii [2] is more than 300 µg/mL.

Take `CCCCCCCCC[C@H]1OC(=O)C[C@H]1O`: the results for the MIC in the series on Streptococcus gordonii [1] and against Streptococcus gordonii [3] were 300 µg/mL (≈ 1310 µM) and 150 µg/mL (≈ 657 µM), respectively. Further, the “MBC=>99” value in the series on Streptococcus gordonii [2] was 300 µg/mL (≈ 1310 µM).

For `C=C[C@H]1CC(=O)O[C@@H]1CCCCCCCCCCCCC`, the MIC with Streptococcus gordonii [1] was more than 300 µg/mL; against Streptococcus gordonii [3], 75 µg/mL (≈ 255 µM). Besides, the “MBC=>99” value against Streptococcus gordonii [2] stood at 75 µg/mL (≈ 255 µM).

As to `CCCCCCCCCCCCC[C@@H]1C=CC(=O)O1`, the MIC with Streptococcus gordonii [1] was more than 300 µg/mL; with Streptococcus gordonii [3] it was 75 µg/mL (≈ 282 µM). Also, the “MBC=>99” value in the series on Streptococcus gordonii [2] was found to be 75 µg/mL (≈ 282 µM).

In the case of `CCCCCCCCCCCCCCCC[C@@H]1OC(=O)C(C)=C1C(=O)O`, the mortality in series [4] is 10%; in series [6], 12%. Further, the MIC against Streptococcus gordonii [1] is more than 300 µg/mL; against Streptococcus gordonii [3], 9.38 µg/mL (≈ 25.6 µM). Further, the “MBC=>99” value in the series with Streptococcus gordonii [2] was 9.38 µg/mL (≈ 25.6 µM). Further, the viability at 24 h stood at 96% in series [5] and 106% in series [8]. Further, the Ratio in the series on Streptococcus gordonii [7] is reported as 3.

`CCCCCCCCC[C@H]1OC(=O)C(C)=C1C(=O)O`: the MIC with Streptococcus gordonii [1] and against Streptococcus gordonii [3] was 150 µg/mL (≈ 559 µM) each time. Also, the “MBC=>99” value with Streptococcus gordonii [2] was more than 300 µg/mL.

For the compound `CCCCCCC[C@@H]1OC(=O)C(C)=C1C(=O)O`, the MIC in the series with Streptococcus gordonii [1] and in the series with Streptococcus gordonii [3] was more than 300 µg/mL in each case. In addition, the “MBC=>99” value against Streptococcus gordonii [2] is more than 300 µg/mL.

For `CCCCCCCCCCCCC[C@H]1OC(=O)C[C@H]1O`, the figures for the minimal inhibitory concentration (MIC) against Streptococcus gordonii [1] and against Streptococcus gordonii [3] were more than 300 µg/mL and 75 µg/mL (≈ 264 µM), respectively. Also, the “MBC=>99” value with Streptococcus gordonii [2] is 150 µg/mL (≈ 527 µM).

For `C[C@H]1c2cccc(O)c2C(=O)C2=C(O)[C@]3(O)C(=O)C(C(N)=O)=C(O)[C@@H](N(C)C)[C@@H]3[C@@H](O)[C@@H]21.O` [DOXYCYCLINE], the minimum inhibitory concentration (MIC) came to 0.41 µg/mL in the series on Streptococcus gordonii [1] and 0.51 µg/mL with Streptococcus gordonii [3]. Further, the “MBC=>99” value in the series with Streptococcus gordonii [2] turned out to be 32.8 µg/mL.
